Converted amounts (≈) assume the structure as drawn.
What was measured:
[1] = target: T1, Neuromedin-K receptor (Homo sapiens) (UniProt P29371); experiment: Inhibition of NK3 receptor at 10 uM
T1 sequence (whole entry): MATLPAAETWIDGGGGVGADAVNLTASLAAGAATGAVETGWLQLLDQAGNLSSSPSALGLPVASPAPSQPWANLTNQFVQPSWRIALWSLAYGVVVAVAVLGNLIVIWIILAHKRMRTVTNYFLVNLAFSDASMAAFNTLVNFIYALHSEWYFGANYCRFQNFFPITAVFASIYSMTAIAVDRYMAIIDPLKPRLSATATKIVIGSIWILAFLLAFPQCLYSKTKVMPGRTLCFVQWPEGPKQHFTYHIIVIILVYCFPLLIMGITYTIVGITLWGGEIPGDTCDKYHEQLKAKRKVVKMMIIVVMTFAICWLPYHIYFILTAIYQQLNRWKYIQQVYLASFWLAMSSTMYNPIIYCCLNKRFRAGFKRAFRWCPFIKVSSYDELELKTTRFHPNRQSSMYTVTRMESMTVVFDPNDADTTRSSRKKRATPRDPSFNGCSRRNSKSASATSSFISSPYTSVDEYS

[2] = system: Canis familiaris; experiment: Antialzheimer activity in beagle dog assessed as amyloid beta 42 level in cerebrospinal fluid at 20 mg/kg, po at 8 hrs by ELISA relative to control
[3] = system: Rattus norvegicus; experiment: Antialzheimer activity in Sprague-Dawley rat assessed as amyloid beta 42 level in brain at 10 mg/kg, po at 7 hrs by ELISA relative to control; format: functional
Outline: (§1)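 Male Sprague-Dawley rats (180-220 g), fasted overnight, were given 10 mg/kg by gastric intubation as a 5 mg/mL suspension in 0.5% methocellulose. At 2, 4, 7 and 25 h, 50 μL CSF was taken from the cisterna magna under isoflurane, then brain was collected. Aβ37/38/40/42 were measured by MesoScale Discovery sandwich immunoassays. Results are mean % change versus T = 0 h, n = 5.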

[4] = system: Rattus norvegicus; experiment: Antialzheimer activity in Sprague-Dawley rat assessed as amyloid beta 40 level in brain at 10 mg/kg, po at 4 hrs by ELISA relative to control; format: functional; outline: as §1
[5] = system: MDR1; experiment: Apparent permeability from apical to basal side of pig LLCPK1 cells expressing MDR1; format: ADME, cell-based, Sus scrofa; conditions: LLC-PK1
[6] = system: Mus musculus; experiment: Antialzheimer activity in CD1 mouse assessed as amyloid beta 42 level in brain at 10 mg/kg, po at 8 hrs by ELISA relative to control; format: functional
Outline: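 Male CD1 SPF mice, fasted overnight, got a single oral dose of 10 or 30 mg/kg. At each time point the right brain hemisphere was homogenized in 0.4% DEA/50 mM NaCl with protease inhibitors and spun at 221300g for 50 min. The supernatant was neutralized with Tris-HCl pH 6.8. Aβ38 or Aβ42 was read by sandwich ELISA with a fluorogenic peroxidase substrate (ex 320/em 420 nm). Results are mean % change versus T = 0 h, n = 4.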

[7] = system: Rattus norvegicus; experiment: Antialzheimer activity in Sprague-Dawley rat assessed as amyloid beta 38 level in brain at 10 mg/kg, po at 4 hrs by ELISA relative to control; format: functional; outline: as §1
[8] = Fraction unbound in dog plasma; format: ADME, cell-free, Canis lupus familiaris
[9] = system: Brain; experiment: Drug uptake in Sprague-Dawley rat brain at 10 mg/kg, po at 25 hrs by LC-MS/MS analysis; format: ADME, organism-based; parameters: dose 10 mg/kg, route oral; conditions: in vivo, BLD = below limit of detection
Outline: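 Overnight-fasted male Sprague–Dawley rats (180–220 g) were dosed 10 mg/kg by gastric intubation of a 5 mg/mL suspension in 0.5% methocellulose. Rats were anesthetized with isoflurane, CSF was taken from the cisterna magna, then they were decapitated. Brain compound levels were measured as in the mouse assay. n = 5.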

[10] = system: Plasma; experiment: Plasma concentration in CD1 mouse at 30 mg/kg, po at 48 hrs by LC-MS/MS analysis; format: ADME, organism-based; parameters: dose 30 mg/kg, route oral; conditions: in vivo, BLD = below limit of detection
Outline: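 Mice received a single 10 or 30 mg/kg oral dose. Plasma was sampled at several time points up to 48 h, with EDTA plasma obtained by centrifugation at 1900g, 10 min, 4 °C. Compound was quantified by LC-MS/MS, n = 4.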

[11] = Drug uptake in CD1 mouse brain at 30 mg/kg, po at 8 hrs by LC-MS/MS analysis; format: ADME, organism-based; parameters: dose 30 mg/kg, route oral; conditions: read-out: Drug uptake
Outline: (§2)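 Overnight-fasted male CD1 mice received one oral dose (10 or 30 mg/kg) in 20% Captisol. After sacrifice, the left brain hemisphere was stored at −18 °C. Compound level was quantified by a qualified LC-MS/MS method, alongside EDTA plasma spun at 1900g, 4 °C. n = 4 per time point.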

[12] = Drug uptake in CD1 mouse brain at 30 mg/kg, po at 4 hrs by LC-MS/MS analysis; format: ADME, organism-based; parameters: dose 30 mg/kg, route oral; conditions: read-out: Drug uptake; outline: as §2
[13] = system: Brain; experiment: Drug uptake in CD1 mouse brain at 10 mg/kg, po at 48 hrs by LC-MS/MS analysis; format: ADME, organism-based; parameters: dose 10 mg/kg, route oral; conditions: in vivo, BLD = below limit of detection; outline: as §2
[14] = Plasma concentration in CD1 mouse at 10 mg/kg, po at 4 hrs by LC-MS/MS analysis; format: ADME, organism-based; parameters: dose 10 mg/kg, route oral
[15] = Thermodynamic solubility in fed state simulated intestinal fluid; format: physicochemical; conditions: read-out: Therm_solubility
Outline: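 Thermodynamic solubility was measured in pH 4.0 and pH 7.4 buffers, 0.01 N HCl, and fasted-state and fed-state simulated intestinal fluids (FaSSIF, FeSSIF). Results are in […].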

[16] = system: Liver microsomes; experiment: Drug metabolism in human liver microsome assessed as reactive metabolite formation by gultathione-trapping assay; format: ADME
[17] = Plasma concentration in Sprague-Dawley rat at 10 mg/kg, po at 2 hrs by LC-MS/MS analysis; format: ADME, organism-based; parameters: dose 10 mg/kg, route oral
Outline: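 Overnight-fasted male Sprague-Dawley rats (180–220 g) were given 10 mg/kg by gastric intubation of a 5 mg/mL suspension in 0.5% methocellulose. Blood was collected after decapitation at 2, 4, 7 and 25 h under isoflurane anaesthesia. Plasma compound was measured as in the mouse assay, n = 5.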

[18] = target: Cytochrome P450 2C19 (Homo sapiens, UniProt P33261); experiment: Inhibition of CYP2C19 in human liver microsomes using S-mephenytoin as substrate; format: ADME, Microsome
Chain of Cytochrome P450 2C19 (P33261 whole entry): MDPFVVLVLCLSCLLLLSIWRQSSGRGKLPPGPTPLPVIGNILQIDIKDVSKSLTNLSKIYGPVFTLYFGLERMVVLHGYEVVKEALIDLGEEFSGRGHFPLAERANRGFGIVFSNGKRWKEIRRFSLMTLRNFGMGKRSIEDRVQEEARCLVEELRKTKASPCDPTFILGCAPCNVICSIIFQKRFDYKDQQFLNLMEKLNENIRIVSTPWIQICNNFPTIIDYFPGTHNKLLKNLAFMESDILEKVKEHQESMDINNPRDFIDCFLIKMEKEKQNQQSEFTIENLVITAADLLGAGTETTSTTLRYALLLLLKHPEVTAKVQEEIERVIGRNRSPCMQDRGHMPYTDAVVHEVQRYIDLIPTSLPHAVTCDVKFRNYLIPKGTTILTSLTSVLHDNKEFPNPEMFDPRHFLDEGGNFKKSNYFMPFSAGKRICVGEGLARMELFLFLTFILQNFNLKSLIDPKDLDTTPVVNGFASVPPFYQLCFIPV

[19] = system: Rattus norvegicus; experiment: Antialzheimer activity in Sprague-Dawley rat assessed as amyloid beta 40 level in brain at 10 mg/kg, po at 7 hrs by ELISA relative to control; format: functional; outline: as §1
[20] = system: Rattus norvegicus; experiment: Antialzheimer activity in Sprague-Dawley rat assessed as amyloid beta 42 level in brain at 10 mg/kg, po at 25 hrs by ELISA relative to control; format: functional; outline: as §1

Structure (SMILES): COc1nc(Nc2cccc3c2nc(-c2ccc(F)cc2)n3C)ccc1-n1cnc(C)c1
- inhibition [1]: 71%
- Activity [2]: 52%
- Activity [3]: 63%
- Activity [4]: 64%
- Papp A→B [5]: 8 ×10⁻⁶ cm/s
- Activity [6]: 50%
- Activity [7]: 114%
- fraction unbound [8]: 0.0003
- Drug uptake [9]: BLD
- Cp [10]: BLD
- concentration at 8 h [11]: 12 µM
- concentration at 4 h [12]: 21.9 µM
- Drug uptake [13]: BLD
- concentration at 4 h [14]: 5.3 µM
- solubility thermodynamic [15]: 20 µg/mL (≈ 46.7 µM)
- Drug metabolism [16]: Not Active
- concentration at 2 h [17]: 4.6 µM
- IC50 [18]: 3.5 µM
- Activity [19]: 66%
- Activity [20]: 92%

— ChEMBL document CHEMBL2176900, “Design and synthesis of a novel series of bicyclic heterocycles as potent γ-secretase modulators” (J Med Chem, 2012)
